Measurements gathered from unrelated publications.
Lines come from different studies, so protocols differ.
AMY2: Pancreatic alpha-amylase (AMY2, Sus scrofa, UniProt P00690)
Hydroxyacylglutathione hydrolase, mitochondrial: Hydroxyacylglutathione hydrolase, mitochondrial (Homo sapiens, UniProt Q16775)
SIRT2: NAD-dependent protein deacetylase sirtuin-2 (SIRT2, Homo sapiens, UniProt Q8IXJ6)
HSD11B2: 11-beta-hydroxysteroid dehydrogenase type 2 (HSD11B2, Homo sapiens, UniProt P80365)

The inhibition of `Cc1ccc(N(O)N=Nc2ccc(S(=O)(=O)Nc3onc(C)c3C)cc2)cc1` is reported as 21.1% (AMY2; enzyme activity, inhibitor; 60 µg/mL).
The inhibition of `c1ccc(CN(CCN(Cc2ccccn2)Cc2ccccn2)Cc2ccccn2)nc1` is reported as 47.6% (Hydroxyacylglutathione hydrolase, mitochondrial; cell-free assay; 100 µM).
For `CCCC(=S)NCCCC[C@H](NS(C)(=O)=O)C(=O)N[C@H](C)C(=O)N[C@@H](CCCNC(=N)N)C(N)=O`, the inhibition was 31% (SIRT2; enzyme activity, inhibitor; 10 µM).
With `COc1cc(C=Cc2cc(-c3ccc(N(C)C)cc3)nc(O)n2)ccc1O` the inhibition was 60% (AMY2; enzyme activity, inhibitor, absorbance; 2.5 µg/mL).
For `CN(C)CCCN1c2ccccc2Sc2ccc(Cl)cc21`, the inhibition was less than 40% (HSD11B2; enzyme activity, inhibitor; 20 µM, lysate).
The inhibition of `O=C(NC1CCC1)[C@H](Cc1c[nH]c2ccccc12)NC(=O)[C@H](CCCCNC(=S)NCCn1nn[nH]c1=O)NS(=O)(=O)c1cccc(F)c1` is reported as 8% (SIRT2; enzyme activity, inhibitor; 100 µM).
For `Cc1noc(NS(=O)(=O)c2ccc(N=NN(O)c3ccccc3)cc2)c1C`, the inhibition was 73.7% (AMY2; enzyme activity, inhibitor; 300 µg/mL).
The inhibition of `O=C(O)CN1CCN(CC(=O)O)CCN(CC(=O)O)CC1` is reported as 0.85% (Hydroxyacylglutathione hydrolase, mitochondrial; cell-free assay; 100 µM).
`Cc1cccc(N(O)N=Nc2ccc(S(=O)(=O)Nc3onc(C)c3C)cc2)c1` gave an inhibition of 52.6% (AMY2; enzyme activity, inhibitor; 240 µg/mL).
The inhibition of `CC(=S)NCCCC[C@H](NC(=O)OCc1ccccc1)C(=O)N[C@@H](Cc1c[nH]c2ccccc12)C(=O)N[C@@H](CCC(=O)O)C(N)=O` is reported as 39% (SIRT2; enzyme activity, inhibitor; 10 µM).
The inhibition of `CCN(c1cc(C#CCN2CCOCC2)cc(C(=O)NCc2c(C)cc(C)[nH]c2=O)c1C)[C@H]1CC[C@H](N(C)CCOC)CC1` is reported as 8% (N-lysine methyltransferase SMYD2 (SMYD2, Homo sapiens, UniProt Q9NRG4); enzyme activity, inhibitor; 1 µM).
With `CC(C)c1c(C(=O)Nc2ccccc2)c(-c2ccccc2)c(-c2ccc(F)cc2)n1CC[C@@H](O)C[C@@H](O)CC(=O)O` the inhibition was less than 40% (HSD11B2; enzyme activity, inhibitor; 20 µM, lysate).
`COc1cc(C=CC(=O)CC(c2ccc(N(C)C)cc2)n2ccnc2)ccc1O` (stereo not drawn) has an inhibition of 58.2% (AMY2; enzyme activity, inhibitor, absorbance; 1.25 µg/mL).
`CC/C(=N\NC(=O)NCc1cccc(O)c1)c1ccc(O)c(C)c1O` has an inhibition of 0.7% (Fibroblast growth factor receptor 3 (FGFR3, Homo sapiens, UniProt P22607, V555M); enzyme activity, inhibitor; 0.1 µM).
`COc1cc(C=CC(=O)CC(c2ccc([N+](=O)[O-])cc2)n2ccnc2)ccc1O` (stereo not drawn) has an inhibition of 87.6% (AMY2; enzyme activity, inhibitor, absorbance; 10 µg/mL).
For `COc1cc(NC(C)=O)c(Cl)cc1C(=O)Nc1nccs1`, the inhibition was 14.4% (Amine oxidase [flavin-containing] A (Maoa, Rattus norvegicus, UniProt P21396); cell-free assay; 10 µM).
`Cc1ccc(N(O)N=Nc2ccc(S(=O)(=O)Nc3cc(C)on3)cc2)cc1` has an inhibition of 68.4% (AMY2; enzyme activity, inhibitor; 240 µg/mL).
For `COc1cc(C=Cc2cc(-c3ccccc3)nc(O)n2)ccc1O`, the inhibition was 66.3% (AMY2; enzyme activity, inhibitor, absorbance; 2.5 µg/mL).
For `CCCCCCCCCCCCCC(=O)NNCCC[C@H](NC(=O)OCc1ccccc1)C(=O)N[C@@H](Cc1c[nH]c2ccccc12)C(=O)NC(C)C`, the inhibition was 19% (SIRT2; enzyme activity, inhibitor; 100 µM).
With `Cc1cc(NS(=O)(=O)c2ccc(N=NN(O)c3ccccc3)cc2)no1` the inhibition was 52.6% (AMY2; enzyme activity, inhibitor; 180 µg/mL).
For `CC(=S)NCCCC[C@H](NC(=O)OCc1ccccc1)C(=O)N[C@@H](Cc1c[nH]c2ccccc12)C(=O)N[C@@H](CC(N)=O)C(N)=O`, the inhibition was 26% (SIRT2; enzyme activity, inhibitor; 1 µM).
With `C=C(CC)C(=O)c1ccc(OCC(=O)O)c(Cl)c1Cl` the inhibition was less than 40% (HSD11B2; enzyme activity, inhibitor; 20 µM, lysate).
For `Cn1c(CNC(=S)NCCCC[C@H](NS(=O)(=O)c2cccc(F)c2)C(=O)N[C@@H](Cc2c[nH]c3ccccc23)C(=O)NC2CCC2)n[nH]c1=S`, the inhibition was 43% (SIRT2; enzyme activity, inhibitor; 30 µM).
The inhibition of `Oc1cccc(Nc2nc(-c3ccc(F)cc3F)cs2)c1` is reported as -43.3% (Muscarinic acetylcholine receptor M2 (CHRM2, Homo sapiens, UniProt P08172); cell-free assay; 10 µM).
`CCCN(O)N=Nc1ccc(S(=O)(=O)Nc2cc(C)on2)cc1` gave an inhibition of 57.9% (AMY2; enzyme activity, inhibitor; 240 µg/mL).
For `CCCCCCCCCCC[C@@H](C[C@@H]1OC(=O)[C@H]1CCCCCC)OC(=O)[C@H](CC(C)C)NC=O`, the inhibition was 92.2% (Pancreatic triacylglycerol lipase (PNLIP, Sus scrofa, UniProt P00591); enzyme activity, inhibitor, absorbance; 50 µg/mL).
With `C[C@H]1O[C@H](O[C@H]2[C@H](O)[C@@H](O)[C@@H](O[C@H]3[C@H](O)[C@@H](O)C(O)O[C@@H]3CO)O[C@@H]2CO)[C@H](O)[C@@H](O)[C@@H]1N[C@H]1C=C(CO)[C@@H](O)[C@H](O)[C@H]1O` (stereo partly drawn) the inhibition was 84.7% (AMY2; enzyme activity, inhibitor; 150 µg/mL).
For `O=C1CC(CCNC(=S)NCCCC[C@H](NS(=O)(=O)c2cccc(F)c2)C(=O)N[C@@H](Cc2c[nH]c3ccccc23)C(=O)NC2CCC2)=NO1`, the inhibition was 9% (SIRT2; enzyme activity, inhibitor; 10 µM).
`CN(O)N=Nc1ccc(S(=O)(=O)Nc2nccs2)cc1` has an inhibition of 26.3% (AMY2; enzyme activity, inhibitor; 60 µg/mL).
`CC(=S)NCCCC[C@H](NC(=O)OCc1ccccc1)C(=O)N[C@@H](Cc1c[nH]c2ccccc12)C(=O)N[C@@H](CCCCN)C(N)=O` has an inhibition of 36% (SIRT2; enzyme activity, inhibitor; 1 µM).
